A selection: hits, their analogues and other compounds. The true share with any hit is near 6.8%.
PHOSPHO1 inh = PHOSPHO1 (human) inhibition. hit rate 1.1% among 290,000. recombinant PHOSPHO1, absorbance phosphatase assay. inhibition, % at 13.3 µM. Q8TCT1. AID 1565; in the data active = inhibition above about 60%
Target sequence (Q8TCT1 whole entry, looked up): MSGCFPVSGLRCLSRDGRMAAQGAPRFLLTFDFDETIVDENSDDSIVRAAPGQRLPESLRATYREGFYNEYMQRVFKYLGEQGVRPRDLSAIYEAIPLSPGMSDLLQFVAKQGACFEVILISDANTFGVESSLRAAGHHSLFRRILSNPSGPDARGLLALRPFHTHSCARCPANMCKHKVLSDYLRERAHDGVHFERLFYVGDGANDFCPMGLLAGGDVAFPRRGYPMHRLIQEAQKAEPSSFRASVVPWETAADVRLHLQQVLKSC
core dimer inh = blocks dimerization of HCV core protein | AID 1899 | inhibition, % at 5 µM | hit rate 0.33% among 300,000 | TR-FRET GST/Flag-core106 dimerization, 1536-well;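 active = inhibition above the mean of all tested compounds plus 3 SD, set per screening campaign, cut at about 45% in these data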
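Assay system – GST-tagged and Flag-tagged HCV core protein residues 1-106 · Quantity – core106 proteins, GST 13.5 nM and Flag 17 nM · Benchmarks – unlabelled core106 and no-GST-core106 wells · Read-out basis – percent inhibition of core106 dimerization signal · Detection – time-resolved FRET, ex 340 nm, em 617 and 671 nm · Schedule – 4 h at 22.5 °C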
HSF-1 act = increases HSF-1 driven luciferase reporter signal | AID 504408 | activation, % at 9 µM | NIH3T3-HGL HSF-1 luciferase reporter, MG132, 8 h; 100% = twice DMSO control signal | hit rate 1.7% among 300,000;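 active = mean replicate activation of at least 50% with a set share of replicates each reaching 50%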;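 also: 0% = median of the neutral control wells and 100% = twice that signal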
AI-2 QS modul = modulates the Vibrio harveyi AI-2 quorum sensing system | Vibrio harveyi JMH597 AI-2 luminescence/OD600 ratio, 9 h; stronger effect = lower value; strain lacks LuxN and CqsS sensors; 0 = neutral-control median | activity change, % at 7.5 µM | hit rate 0.4% among 300,000; in the data active = activity change below about -75%, passing the limit was not always enough;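 also: luminescence divided by OD600 gain over 9 h not by final OD600 alone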
HSF1 inhib = HSF1 inhibition | NIH3T3-HGL HSE-luciferase, MG132-induced, luminescence 8 h; stronger effect = lower value | activity change, negative = inhibition, % at 7.5 µM (by protocol) | hit rate 0.77% among 300,000 | AID 2098;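 active = more than half of replicate wells show activity change below -50%, luminescence cut by over half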;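 also: luciferase reports HSF-1 transcriptional activity via heat shock element; 0% = median of DMSO wells and -100% = zero luminescence signal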
ALR inh = blocks human ALR sulfhydryl oxidase activity. P55789. inhibition, % (concentration not given with the values). purified ALR, DTT oxidation, H2O2 HRP-luminol luminescence. hit rate 3.8% among 290,000. AID 485317;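 active = mean replicate inhibition above about 79%, with every replicate also reaching it, limit read from the data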
Target sequence (P55789 whole entry, looked up): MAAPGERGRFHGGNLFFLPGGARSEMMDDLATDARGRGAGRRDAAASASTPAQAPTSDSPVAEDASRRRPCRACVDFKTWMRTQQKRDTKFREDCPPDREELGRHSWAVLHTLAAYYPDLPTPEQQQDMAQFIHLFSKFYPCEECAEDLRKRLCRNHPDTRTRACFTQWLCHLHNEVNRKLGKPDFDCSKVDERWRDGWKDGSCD
Numbers without * were called inactive; nt = no result given.

SMILES	PHOSPHO1 inh	core dimer inh	HSF-1 act	AI-2 QS modul	HSF1 inhib	ALR inh
O=C(c1cccs1)N1CCN(C23CC4CC(CC(C4)C2)C3)CC1	20	7	-16	0	-5	nt
O=C(C1=C(O)C(=O)N(c2nccs2)C1c1ccccc1)c1cc2ccccc2o1 (configuration not stated)	37	10	24	4	1	96*
CC(=O)OCCCNc1cc(Sc2nc3ccccc3s2)c2nonc2c1[N+](=O)[O-]	25	2	-77	-7	-79*	-26
Cn1nc(-c2ccccc2F)c2cc(C(=O)Nc3ccc4c(c3)OCCO4)sc21	7	21	20	19	9	-3
Cc1ccccc1C(=O)NCC(=O)NNC(=S)NC(=O)c1ccccc1	-5	-7	19	36	5	98*
COc1cccc(-c2csc(N3CCN(CC(=O)Nc4ccc5c(c4)OCO5)CC3)n2)c1	7	1	-8	20	3	nt
O=C(NC1CC1)c1ccc(C2SCC(=O)N2Cc2ccccc2)cc1 (configuration not stated)	-16	0	2	1	-5	-2
N#Cc1cc(N)c(Nc2ccccc2)cc1C#N	16	-6	1	14	-10	61
C=CCOc1ccccc1CNCCCN1CCOCC1	12	-2	9	17	-1	-6
C=CCn1c(SCC(=O)c2ccc(O)c(O)c2)nnc1-c1ccccc1OC	49	11	-15	6	-18	64
COc1ccc(Cl)cc1NC(=O)c1cc(-c2ccco2)on1	-4	63*	-1	13	-3	-11
O=S(=O)(c1cccc2cccnc12)N1CCOCC1	14	-6	nt	2	nt	-5
O=C1C2C3C=CC(CC3)C2C(=O)N1c1cccc(Br)c1 (configuration not stated)	-6	-7	-2	35	-1	-17
CSc1ccc(C2c3[nH]c4ccccc4c3CCN2C(=O)c2cc(C)n(C)n2)cc1 (configuration not stated)	41	14	53*	34	37	-4
Cc1ccc2[nH]c(=O)c(CN(Cc3cccs3)Cc3nnnn3Cc3ccccc3)cc2c1	-7	11	71*	18	24	-3
CCCCn1c(N)c(N(CCC(C)C)C(=O)CC2CCCC2)c(=O)[nH]c1=O	nt	-8	-9	22	0	-2
CC(C)Cn1cnc2sc3c(c2c1=N)CCCC3	7	-3	10	20	-6	-3
Cc1nn(CC(=O)NC2CCS(=O)(=O)C2)c(C)c1[N+](=O)[O-] (configuration not stated)	nt	nt	nt	nt	nt	0
C=CCn1c(COc2ccc(CC)cc2)nnc1SC/C(O)=C(\C#N)c1nc2ccccc2[nH]1	21	70*	80*	17	33	-6
O=C(Cn1nc(C(F)F)cc1C(F)F)NNC(=S)Nc1ccc([N+](=O)[O-])cc1	36	6	3	16	-2	-5
CC(=O)c1ccc(N(CC(=O)NC2CCCCC2)C(=O)CNC(=O)c2ccco2)cc1	28	7	1	14	-3	-2
COc1cccc(/C=N/Nc2nc(-c3cccnc3)nc3ccccc23)c1	16	4	1	10	1	2
NC(=O)c1ccc(CN2CCc3ccccc3C2)cc1	29	-7	-9	0	3	0
Cc1cccc(C2CN(C)CCc3c2cc(O)c(O)c3Cl)c1 (configuration not stated)	nt	5	nt	nt	nt	98*
COc1ccc(/C=N\Nc2ccc([N+](=O)[O-])cc2)c(C(=O)O)c1OC	3	-6	-25	-4	-12	98*
SMILES	PHOSPHO1 inh	core dimer inh	HSF-1 act	AI-2 QS modul	HSF1 inhib	ALR inh
CC(C)NCC(O)Cn1c2c(c3ccccc31)CCc1c-2cnn1-c1ccccc1 (configuration not stated)	-9	-38	-2	51	3	89*
Cc1cc(F)ccc1NC(=O)c1cc(S(=O)(=O)N2CCc3ccccc32)cn1C	23	13	-4	15	4	-6
Cc1ccc(N2CC(C(=O)Nc3ccc(S(=O)(=O)NCC4CCCO4)cc3)CC2=O)cc1C (configuration not stated)	36	6	7	5	-1	-7
NC(=O)c1ccccc1NC(=O)c1ccc2ccccc2c1	24	4	66*	10	46	-2
CC(=O)N1CCN(c2ccc(NCc3cccc(C)c3)cc2)CC1	nt	nt	nt	nt	nt	99*
COc1ccc(OC)c(S(=O)(=O)N2CCC(NC(=O)c3ccccc3)CC2)c1	37	4	11	21	-4	nt
COC(=O)c1c(NS(=O)(=O)c2ccc3ccccc3c2)sc2c1CCCC2	71*	16	-5	7	-5	2
Cc1ccc(C(=O)c2cc3ccccc3o2)cc1[N+](=O)[O-]	47	4	64*	4	34	-6
Nn1c(SCC(=O)Nc2nccs2)nnc1C1CC1	nt	-4	19	3	-3	99*
CCOC(=O)/C=C/c1nc(C(=O)OCC)c(C)c(=O)[nH]1	20	4	10	16	6	97*
Cc1ccc(-c2nnc(SCC(=O)Nc3ccc4c(c3)OCCO4)n2N)cc1	37	-6	nt	nt	nt	1
COc1cc([N+](=O)[O-])ccc1NC(=S)NC(=O)CC(C)(C)C	17	2	5	33	7	-1
COCCNC(=O)C1CC(=O)N(C2CCCCC2)C1 (configuration not stated)	35	-1	55*	62	15	3
CC(NC(=O)c1ccco1)c1nc(-c2ccc(Cl)cc2)no1 (configuration not stated)	4	-15	9	17	9	-2
CCc1ccc(-c2nc(CS(=O)CC(=O)NC3CCCCCC3)c(C)o2)cc1 (configuration not stated)	12	-1	37	33	10	99*
Cc1ccc(C(=O)Nc2oc(-c3ccccc3)cc2C#N)cc1	-3	11	1	20	-15	26
CCCc1c(C)nn(-c2ncccc2[N+](=O)[O-])c1C	60*	-3	-23	13	-6	15
COCCOC(=O)c1[nH]c2c(c1C)C(=O)C(C(=O)OC)C(C)C2 (configuration not stated)	-3	-9	42	25	19	nt
O=C(Nc1ccc2c(c1)nc1n2CCOC1)c1ccccc1	14	-18	27	15	21	nt
CCOc1ccc(/C=N/NC(=O)c2ccc(Cn3cc([N+](=O)[O-])cn3)o2)cc1	-50	9	-67	48	-55*	-3
O=C(CSc1nnc2ccccn12)c1ccc(Cl)cc1	-12	-3	40	20	6	85*
Cc1c(NC(=O)Nc2cccc(C(F)(F)F)c2)c(=O)n(-c2ccccc2)n1C	66*	-4	1	5	-5	0
CCC(=O)NC1(Cc2ccc(O)cc2)CCCCC1	-46	10	-2	13	-2	nt
CC(C)(C)c1ccc(C(=O)NC(=S)Nc2nc3c(s2)CCCC3)cc1	-18	7	-62	19	-59*	-3

From PubChem
